From ChEMBL document CHEMBL1782029, “Synthesis and biological evaluation of N-substituted benzo[c]phenanthrolines and benzo[c]phenanthrolinones as antiproliferative agents” (Eur J Med Chem, 2011)
The source made the active and inactive calls. The calls are words filed in the database; no cut-off is given here.

What was measured:
[1] = target: T1, DNA topoisomerase 1 (Homo sapiens) (UniProt P11387); test: Inhibition of camptothecin-induced poisoning effect of human topoisomerase 1 assessed as suppression of CPT-induced 117 bp DNA cleavage by SDS-PAGE analysis
T1 sequence (whole entry): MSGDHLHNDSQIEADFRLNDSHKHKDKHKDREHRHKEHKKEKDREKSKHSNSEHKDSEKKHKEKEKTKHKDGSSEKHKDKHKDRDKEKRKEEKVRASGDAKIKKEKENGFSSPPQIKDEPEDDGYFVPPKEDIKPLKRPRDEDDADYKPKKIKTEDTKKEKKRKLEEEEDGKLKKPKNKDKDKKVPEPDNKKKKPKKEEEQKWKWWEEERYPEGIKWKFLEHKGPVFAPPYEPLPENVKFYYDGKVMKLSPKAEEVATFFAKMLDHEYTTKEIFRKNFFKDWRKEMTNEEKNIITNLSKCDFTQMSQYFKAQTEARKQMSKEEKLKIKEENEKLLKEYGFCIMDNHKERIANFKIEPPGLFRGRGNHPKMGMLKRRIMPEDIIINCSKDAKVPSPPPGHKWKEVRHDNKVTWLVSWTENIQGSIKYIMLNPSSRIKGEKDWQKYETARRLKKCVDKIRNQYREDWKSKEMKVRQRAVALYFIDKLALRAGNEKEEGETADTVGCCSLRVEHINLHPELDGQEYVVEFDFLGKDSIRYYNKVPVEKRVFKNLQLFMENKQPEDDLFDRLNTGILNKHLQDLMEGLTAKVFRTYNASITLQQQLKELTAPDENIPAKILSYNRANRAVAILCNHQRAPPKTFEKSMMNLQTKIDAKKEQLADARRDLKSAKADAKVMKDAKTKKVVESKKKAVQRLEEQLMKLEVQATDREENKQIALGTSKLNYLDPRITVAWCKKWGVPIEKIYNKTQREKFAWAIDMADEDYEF

[2] = system: Calf thymus DNA; test: Binding affinity to calf thymus DNA at 20 uM by UV-vis spectrophotometry analysis; type: nucleic-acid assay; conditions: Bos taurus
[3] = system: HT-29; test: Cytotoxicity against human HT-29 cells after 72 hrs by MTS assay; type: functional, cell-based; conditions: HT-29, 72 h
[4] = target: T1, DNA topoisomerase 1 (Homo sapiens); test: Inhibition of human recombinant topoisomerase 1-mediated relaxation of supercoiled pUC19 DNA assessed as formation of nicked DNA at 1 to 50 uM using ethidium bromide staining by agarose gel electrophoresis
Outline: (§1)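 Supercoiled pUC19 plasmid (130 ng) was incubated with 4 units of human recombinant Top1 at 37 °C for 45 min in relaxation buffer (50 mM Tris pH 7.8, 50 mM KCl, 10 mM MgCl2, 1 mM DTT, 1 mM EDTA, 1 mM ATP) with increasing compound concentrations. Products were resolved on 1% agarose at room temperature, 2 h at 120 V, then stained with ethidium bromide and imaged under UV.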

[5] = target: T1, DNA topoisomerase 1 (Homo sapiens); test: Inhibition of human recombinant topoisomerase 1 assessed as cleavage of 117-mer DNA fragment at 0.5 to 5 uM using ethidium bromide staining by agarose gel electrophoresis analysis
[6] = system: Calf thymus DNA; test: Binding affinity to calf thymus DNA by circular dichroism analysis; type: nucleic-acid assay; conditions: Bos taurus
[7] = system: HT-29; test: Cell cycle arrest in human HT-29 cells at G2/M phase at 0.1 to 2.5 uM after 48 hrs using propidium iodide staining by FACS analysis; type: functional, cell-based
Outline: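 Exponentially growing HT-29 colon carcinoma cells (300,000 per well) were plated for 24 h, then exposed to 0.1, 1 or 2.5 µM compound for 48 h. Cells were fixed, stained with propidium iodide and analysed by flow cytometry (FACScan).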

[8] = target: DNA topoisomerase 2-alpha (Homo sapiens) (UniProt P11388); test: Inhibition of human topoisomerase 2 assessed as formation of linear form of supercoiled pUC19 DNA at 50 uM after 45 mins using ethidium bromide staining by agarose gel analysis
Sequence of DNA topoisomerase 2-alpha (Homo sapiens) (P11388 whole entry, the tested form may be a part): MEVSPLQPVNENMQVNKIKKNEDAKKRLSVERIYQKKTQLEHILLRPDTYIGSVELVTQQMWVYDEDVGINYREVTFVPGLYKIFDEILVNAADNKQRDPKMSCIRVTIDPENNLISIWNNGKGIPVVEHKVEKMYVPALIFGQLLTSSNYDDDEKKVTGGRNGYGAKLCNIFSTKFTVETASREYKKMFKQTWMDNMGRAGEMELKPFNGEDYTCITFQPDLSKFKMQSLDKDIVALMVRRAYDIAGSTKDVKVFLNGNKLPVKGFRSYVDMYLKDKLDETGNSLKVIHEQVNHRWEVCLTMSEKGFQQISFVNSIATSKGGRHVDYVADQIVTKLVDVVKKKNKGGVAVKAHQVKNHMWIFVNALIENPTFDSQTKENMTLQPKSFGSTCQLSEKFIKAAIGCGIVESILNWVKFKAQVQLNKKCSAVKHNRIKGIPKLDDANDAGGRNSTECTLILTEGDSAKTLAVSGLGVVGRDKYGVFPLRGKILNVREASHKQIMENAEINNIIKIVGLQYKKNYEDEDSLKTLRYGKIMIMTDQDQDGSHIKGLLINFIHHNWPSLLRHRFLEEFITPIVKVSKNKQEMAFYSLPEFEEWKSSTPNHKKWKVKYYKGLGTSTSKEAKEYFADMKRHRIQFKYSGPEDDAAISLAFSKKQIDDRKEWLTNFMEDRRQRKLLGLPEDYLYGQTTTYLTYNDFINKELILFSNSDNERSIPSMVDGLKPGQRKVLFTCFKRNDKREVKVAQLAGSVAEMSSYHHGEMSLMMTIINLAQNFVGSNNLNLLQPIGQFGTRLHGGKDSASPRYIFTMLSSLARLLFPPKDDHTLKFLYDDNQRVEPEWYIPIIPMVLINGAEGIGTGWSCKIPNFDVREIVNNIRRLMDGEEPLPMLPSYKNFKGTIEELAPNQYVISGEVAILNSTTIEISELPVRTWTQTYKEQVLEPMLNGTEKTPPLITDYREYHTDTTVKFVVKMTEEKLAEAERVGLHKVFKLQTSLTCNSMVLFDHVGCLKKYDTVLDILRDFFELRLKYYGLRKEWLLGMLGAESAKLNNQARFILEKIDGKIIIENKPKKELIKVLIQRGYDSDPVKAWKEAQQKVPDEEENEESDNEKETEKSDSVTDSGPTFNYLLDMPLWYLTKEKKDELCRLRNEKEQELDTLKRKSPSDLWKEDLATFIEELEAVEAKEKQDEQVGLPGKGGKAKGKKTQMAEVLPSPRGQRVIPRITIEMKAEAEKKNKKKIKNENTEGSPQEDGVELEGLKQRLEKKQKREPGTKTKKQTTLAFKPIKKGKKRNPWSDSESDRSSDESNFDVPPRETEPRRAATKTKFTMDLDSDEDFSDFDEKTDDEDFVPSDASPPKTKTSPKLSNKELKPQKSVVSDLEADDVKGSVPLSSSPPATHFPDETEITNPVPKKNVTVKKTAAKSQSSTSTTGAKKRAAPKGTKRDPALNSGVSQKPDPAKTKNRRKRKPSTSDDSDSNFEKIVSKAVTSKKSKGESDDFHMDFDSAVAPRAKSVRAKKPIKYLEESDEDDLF

[9] = target: T1, DNA topoisomerase 1 (Homo sapiens); test: Inhibition of human recombinant topoisomerase 1-mediated relaxation of supercoiled pUC19 DNA assessed as formation of nicked DNA at 0.1 to 5 uM using ethidium bromide staining by agarose gel electrophoresis; outline: as §1
[10] = system: Nucleic Acid; test: Binding affinity to 265 bp of 3'-end-radio-labelled DNA fragment at 0.5 to 5 uM treated 15 mins before Dnase 1-mediated digestion by footprinting assay; type: nucleic-acid assay
Outline: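 DNase I footprinting. It was equilibrated with compound for 15 min at 37 °C, then digested 3 min with DNase I (0.01 unit/ml) in 20 mM NaCl, 2 mM MgCl2, 2 mM MnCl2, pH 7.3. Samples were lyophilised, denatured at 90 °C and run on an 8% denaturing polyacrylamide gel.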

[11] = target: DNA topoisomerase 2-alpha (Homo sapiens) (UniProt P11388); test: Inhibition of human topoisomerase 2 assessed as formation of nicked form of supercoiled pUC19 DNA at 50 uM after 45 mins using ethidium bromide staining by agarose gel analysis
[12] = target: T1, DNA topoisomerase 1 (Homo sapiens); test: Inhibition of human recombinant topoisomerase 1 assessed as cleavage of 117-mer DNA fragment at 20 to 50 uM using ethidium bromide staining by agarose gel electrophoresis analysis

Row | SMILES | inhibition [1] | Activity [2] | IC50 [3] [nM] | Topoisomerase 1 inhibition (active/inactive) [4] | inhibition [5] | Activity [6] | Activity [7] | inhibition [8] | Top1 relaxation inhibition (qualitative call) [9] | inhibition [10] | inhibition [11] | inhibition [12]
1 | COc1cc2c(=O)n(CCN(C)C)c3c4cccnc4ccc3c2cc1OC | Dose-dependent effect | Active | 1660 | Active | inactive | Active | – | – | – | – | – | –
2 | CN(C)CCn1c(=O)c2cc3c(cc2c2ccc4cnccc4c21)OCO3 | Dose-dependent effect | Active | 78 | – | – | Active | Active | inactive | Active | Active | inactive | inactive
3 | CN(C)CCNc1nc2c3ccncc3ccc2c2cc3c(cc12)OCO3 | Dose-dependent effect | Active | 70 | – | – | Active | Active | inactive | Active | Active | inactive | inactive
4 | COc1cc2c(NCCCN(C)C)nc3c4ccncc4ccc3c2cc1OC | – | Active | 3140 | – | – | Active | – | inactive | Active | inactive | inactive | inactive
5 | CN(C)CCCn1c(=O)c2cc3c(cc2c2ccc4cnccc4c21)OCO3 | Dose-dependent effect | Active | 240 | – | – | Active | Active | inactive | Active | Active | inactive | inactive
6 | COc1cc2c(NCCN(C)C)nc3c4cccnc4ccc3c2cc1OC | Dose-dependent effect | Active | 970 | – | – | Active | – | inactive | Active | Active | inactive | inactive
7 | COc1cc2c(=O)n(CCCN(C)C)c3c4ccncc4ccc3c2cc1OC | Dose-dependent effect | Active | 6110 | Active | inactive | Active | – | – | – | – | – | –
8 | COc1cc2c(=O)n(CCCN(C)C)c3c4cccnc4ccc3c2cc1OC | Dose-dependent effect | Active | 4980 | Active | – | Active | – | – | – | – | – | –
9 | COc1cc2c[n+](C)c3c4cc5c(cc4ccc3c2cc1OC)OCO5 [NITIDINE CHLORIDE] | – | Active | 2750 | – | inactive | Active | – | inactive | Active | – | inactive | –
10 | CCN(CC)CCn1c(=O)c2cc3c(cc2c2ccc4ncccc4c21)OCO3 | Dose-dependent effect | Active | 75 | – | – | Active | Active | inactive | Active | Active | inactive | inactive
11 | COc1cc2c(=O)n(CCN(C)C)c3c4ccncc4ccc3c2cc1OC | Dose-dependent effect | Active | 1420 | Active | inactive | Active | – | – | – | – | – | –
12 | CCN(CC)CCn1c(=O)c2cc(OC)c(OC)cc2c2ccc3ncccc3c21 | Dose-dependent effect | Active | 2630 | Active | inactive | Active | – | – | – | – | – | –
13 | CCN(CC)CCn1c(=O)c2cc3c(cc2c2ccc4cnccc4c21)OCO3 | Dose-dependent effect | Active | 230 | – | – | Active | Active | inactive | Active | Active | inactive | inactive
14 | CN(C)CCNc1nc2c3cccnc3ccc2c2cc3c(cc12)OCO3 | Dose-dependent effect | Active | 110 | – | – | Active | Active | inactive | Active | Active | inactive | inactive
15 | COc1cc2c(NCCCN(C)C)nc3c4cccnc4ccc3c2cc1OC | Dose-dependent effect | Active | 3330 | – | – | Active | – | inactive | Active | Active | inactive | inactive
16 | CN(C)CCCNc1nc2c3ccncc3ccc2c2cc3c(cc12)OCO3 | Dose-dependent effect | Active | 7620 | – | – | Active | – | inactive | Active | inactive | inactive | inactive
17 | CN(C)CCCn1c(=O)c2cc3c(cc2c2ccc4ncccc4c21)OCO3 | Dose-dependent effect | Active | 230 | – | – | Active | Active | inactive | Active | Active | inactive | inactive
18 | CCN(CC)CCCNc1nc2c3cccnc3ccc2c2cc(OC)c(OC)cc12 | Dose-dependent effect | Active | 5770 | – | – | Active | – | inactive | Active | Active | inactive | inactive
19 | CCN(CC)CCCNc1nc2c3ccncc3ccc2c2cc(OC)c(OC)cc12 | Dose-dependent effect | Active | 5470 | – | – | Active | – | inactive | Active | inactive | inactive | inactive
20 | CN(C)CCn1c(=O)c2cc3c(cc2c2ccc4ncccc4c21)OCO3 | Dose-dependent effect | Active | 120 | – | – | Active | Active | inactive | Active | Active | inactive | inactive
